SENP1 inh = inhibitors of human SENP1 SUMO protease catalytic domain. Q9P0U3. recombinant SENP1 catalytic domain, CyPet-SUMO1-YPet FRET cleavage. inhibition, % at 10 µM. 0.21% of 360,000 active. AID 624204;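 active = inhibition at least 30% at 10 µM, raw YFP signal under a set limit, fluorescence ratio 0.5 to 1.5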
Target sequence (Q9P0U3 419-644 limits assumed): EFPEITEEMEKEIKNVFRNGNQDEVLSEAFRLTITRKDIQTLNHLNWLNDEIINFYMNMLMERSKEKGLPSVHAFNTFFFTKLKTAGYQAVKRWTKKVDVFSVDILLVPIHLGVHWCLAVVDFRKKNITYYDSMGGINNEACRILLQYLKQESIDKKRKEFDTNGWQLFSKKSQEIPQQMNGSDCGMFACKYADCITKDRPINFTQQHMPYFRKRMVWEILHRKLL
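Assay system – human recombinant His6-tagged SENP1 catalytic domain enzyme · Input – SENP1 enzyme, 20 pM final · Buffer or medium – Tris pH 8 buffer plus EDTA, NaCl, BME, BSA, NP40, catalase · Schedule – 50 min reaction at room temperature · Technique – FRET read of cyan and yellow fluorescence · Control set – no-enzyme wells low, DMSO-plus-enzyme wells high control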
Myeloid diff MLP = compounds promoting myeloid differentiation | AID 624256 | 1% of 360,000 active | ER-HoxA9 myeloid progenitors, lysozyme-GFP differentiation, flow cytometry | calls only at 10 µM;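 active = normalized GFP-positive differentiation at or above the plate's own cutoff, the solvent-only control mean plus 3 SD; inconclusive = no clear call, values can overlap the other calls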;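 note: cells exposed to compound for four days before flow analysis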
DAGLB inh = blocks human DAGLB lipase activity; inhibition, % at 5.17 µM; Q8NCG7; 0.059% of 340,000 active; HEK293T DAGLB membrane lysate, EnzChek fluorogenic substrate; AID 504411; in the data active = inhibition above about 34%
MIN6 prolif = inducers of beta-cell replication in MIN6 cells | AID 2380 | MIN6 cells proliferation, ATPlite luminescence, 48 h; cells starved in 0.2% serum; 100% = growth in 10% serum | 0.29% of 330,000 active | proliferation, % at 10 µM;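 active = compounds whose signal lies at least 3.5 SD above the mean of all wells on their plate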
NRP1-CendR mod = modulators of CendR peptide binding to human neuropilin-1 | FAM-RPARPAR peptide binding to NRP-1, fluorescence polarization | inhibition, % at 25 µM | 0.85% of 360,000 active | AID 602438;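 active = inhibition or corrected inhibition above about 18%, plus a signal ratio from 0.5 to 1.5, limit read from the data, passing the limit was not always enough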
MT1-MMP act inh = blocks activation of human MT1-MMP; 0.061% of 360,000 active; GFP/RFP ratio change, % at 20 µM; P50281; HT1080 RFP-PRO-GFP cells, GFP/RFP ratio fluorescence, overnight; percent of plate control window, DMSO zero;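 active = GFP/RFP ratio change of at least 30% with cell ATP level not reduced by more than half and red fluorescence within 50% of control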
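Compound: 20 µM single dose, 1% DMSO / System: HT1080 RFP-PRO-GFP cells / Controls: DMSO and RFP-L50D-GFP cell wells / Read-out basis: GFP/RFP fluorescence ratio / Schedule: overnight compound exposure at 37 °C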
Myeloid diff = myeloid differentiation induction; calls only; 2% of 2,300 active; shares compounds with Myeloid diff MLP; ER-HoxA9 myeloid progenitors, GFP/Mac1 double-positive flow;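 active = share of green or green-and-red cells above 9 and 9% in run 1 or 4 and 3% in run 2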
GFP autofluor = compound fluorescence in myeloid differentiation counter-screen. shares compounds with Myeloid diff MLP. ER-HoxA9 myeloid progenitors, no estrogen, GFP autofluorescence flow cytometry; vehicle wells 0%, positive control 100%. fluorescence response, % (test concentration not listed). 7.4% of 2,300 active. AID 651707;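 active = over 5% cells positive for green fluorescent reporter, or over 2% positive for both it and APC stain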
Of the large screens only hits and unclear results are named; the others gave an inactive call (follow-up assays come after a bar, where shown). Most compounds without a hit are left out; they make up all but 2.4% or so of the library.

NC(=O)NC(Cc1ccccc1)c1ccccc1 (stereo unspecified)	Myeloid diff MLP active | Myeloid diff inactive | GFP autofluor inactive
COc1ccc(C(=O)NCCNC(=O)c2cnccn2)cc1OC	none
CCOC(=O)c1ccc(-n2c(CN3CCC(O)CC3)nc3ccc([N+](=O)[O-])cc3c2=O)cc1	none
COc1ccc(-c2cc(=O)oc3c(C)c(OCC(=O)N(C)C)ccc23)cc1	Myeloid diff MLP active | Myeloid diff inactive | GFP autofluor inactive
N#Cc1nc(-c2cccs2)oc1NCc1ccco1	none | Myeloid diff inactive | GFP autofluor inactive
Oc1[nH]c2ccccc2c1/C=N/c1nccs1	none | Myeloid diff inactive | GFP autofluor inactive
O=C(NCCN1CCC(n2c(=O)[nH]c3ccccc32)CC1)c1ccccc1C(F)(F)F	Myeloid diff MLP inconclusive (no result: DAGLB inh, MIN6 prolif)
COc1ccc(S(=O)(=O)N2CCCC2CNC(=O)C(=O)Nc2ccc(F)cc2)cc1 (stereo unspecified)	none
COc1cnc(-c2ccccc2)nc1Oc1ccc(Cl)cc1C	none
O=C(c1ccc(N2CCCC2)c([N+](=O)[O-])c1)N1CCN(S(=O)(=O)c2ccccc2)CC1	none
CCCCN(C(C)=O)c1c(N)n(CCC)c(=O)n(CC(=O)Nc2cc(Cl)cc(Cl)c2)c1=O	none
CC(C)N(Cc1cc2ccccc2[nH]c1=O)C(=O)C1CCCCC1	none | Myeloid diff inactive | GFP autofluor inactive
O=C(O)c1cc(NC(=O)C2CCCO2)cc(NC(=O)C2CCCO2)c1 (stereo unspecified)	Myeloid diff MLP active | Myeloid diff inactive | GFP autofluor inactive
O=C(Cn1cccc1)Nc1ccc(OC(F)(F)F)cc1	none
O=C(O)c1ccccc1SCC(=O)N1CCOCC1	none
Cc1cc(C)n(CCNC(=O)[C@H]2O[C@@H](n3cnc4c(N)ncnc43)[C@H](O)[C@@H]2O)n1	none (no result: DAGLB inh, MIN6 prolif)
O=c1c(=Nc2ccccc2O)c(=O)c2ccccc12	Myeloid diff MLP active | Myeloid diff inactive | GFP autofluor inactive
O=S(=O)(c1cccc(-c2nnc(SCc3ccc(Cl)cc3)o2)c1)N1CCCCC1	Myeloid diff MLP active | Myeloid diff inactive | GFP autofluor 19.4
CCOC(=O)C1(C)CCCN(C(=O)c2ccccc2C(F)(F)F)C1 (stereo unspecified)	none (no result: DAGLB inh, MIN6 prolif)
COc1ccccc1CNC(=O)C1CCN(S(=O)(=O)c2cccc([N+](=O)[O-])c2)CC1	none
CCc1c(C)nc2ncnn2c1NC1CCCc2ccccc21 (stereo unspecified)	none | Myeloid diff inactive | GFP autofluor inactive
O=C1CCCC(=O)N1c1ccc(Oc2ccc(Cl)cc2)cc1	none
CC(=O)N(/N=C1\Sc2ccccc2C1=O)c1ccccc1C	none
Cc1cc(NC(=O)c2cc(-c3ccc4c(c3)OCO4)on2)n(-c2ccccc2)n1	Myeloid diff MLP active | Myeloid diff inactive | GFP autofluor inactive
Cc1ccc(-c2cnc3c(c2)C(=O)N([C@H](C)CO)C[C@@H](C)[C@@H](CN(C)C(=O)Cc2ccccc2)O3)cc1	none (no result: MIN6 prolif) | Myeloid diff inactive | GFP autofluor inactive
CCOC(=O)N1CCN(C(=O)c2ccc3c(c2)ncn3C2CCCC2)CC1	none | Myeloid diff inactive | GFP autofluor inactive
COc1ccc(S(=O)(=O)Cc2ccc(C(=O)NCc3cccs3)o2)cc1	none
CCn1ccnc1CN(C)C(=O)CCc1nnc(CCCc2ccccc2)o1	none
COc1ccc(-c2cc(=O)oc3c(C)c(OCC(=O)Nc4cccnc4)ccc23)cc1	none
Cc1ccc(OCCN2C(=O)C(=O)c3cc(C)ccc32)cc1	none (no result: Myeloid diff MLP)
COc1ccc(C(=O)OCc2cc(C)ccc2C)cc1S(=O)(=O)N1CCCC1	Myeloid diff MLP active | Myeloid diff inactive | GFP autofluor inactive
N=c1c2c(n(Cc3ccccc3)c3c1CCC3)CCC2	Myeloid diff MLP active | Myeloid diff inactive | GFP autofluor inactive
CCCc1[nH]n(-c2ccc([N+](=O)[O-])cc2)c(=O)c1C=NCCCn1ccnc1	none
Clc1cc(Cl)cc(Nc2ccccc2CN(C/C=C/c2ccc3c(c2)OCO3)Cc2ccccc2)c1	none (no result: MIN6 prolif) | Myeloid diff inactive | GFP autofluor inactive
COCC(=O)N(C)C[C@H]1Oc2ncc(C#C[C@H](C)O)cc2C(=O)N([C@@H](C)CO)C[C@H]1C	Myeloid diff MLP active (no result: MIN6 prolif) | Myeloid diff inactive | GFP autofluor inactive
COc1ccc(C(=O)Nc2nccs2)cc1OC	Myeloid diff MLP active | Myeloid diff inactive | GFP autofluor inactive
COc1ccc(CC(=O)NCc2n[nH]c(=S)n2-c2ccc(F)cc2)cc1	none
COc1ccc(S(=O)(=O)Nc2ccccc2C)cc1	none | Myeloid diff inactive | GFP autofluor inactive
O=C1NC(=O)c2cc(NC(=O)C3CCCO3)ccc21 (stereo unspecified)	none | Myeloid diff inactive | GFP autofluor inactive
CN1CCN(C(=O)CNc2ccc(C(F)(F)F)cc2[N+](=O)[O-])CC1	none
CS(=O)(=O)c1ccc(Cl)c(NC(=O)Cc2ccsc2)c1	none
COc1cc(S(=O)(=O)N2CCC(c3nc4ccccc4s3)CC2)ccc1S(=O)(=O)N1CC(C)CC(C)C1 (stereo unspecified)	none | Myeloid diff inactive | GFP autofluor inactive
CCc1ccc(C(=O)C[n+]2cccc3cc(OC)ccc32)cc1	none | Myeloid diff inactive | GFP autofluor inactive
CC1=CC(C)(C)N(C(=O)CNC2CCCCC2)c2cc(C)ccc21	Myeloid diff MLP active | Myeloid diff inactive | GFP autofluor inactive
COc1ccc(NC(=O)Nc2cccc3c2O[C@H](CN(C)S(=O)(=O)c2ccc(OC)cc2)[C@@H](C)CN([C@H](C)CO)C3=O)cc1	none
CC(=O)N1CCN(C(=O)COc2ccc3oc4c(c3c2)CCCC4)CC1	none
COC(=O)c1c(NC(=O)CSc2nnnn2-c2ccccc2)sc2c1CCC(C(C)(C)C)C2 (stereo unspecified)	none | Myeloid diff inactive | GFP autofluor inactive
COc1ccc(CCNC(=O)c2ccn[nH]2)cc1OC	Myeloid diff MLP active | Myeloid diff inactive | GFP autofluor inactive
COc1ccc(CC(=O)NC2CCN(CC(=O)N3CCCc4ccccc43)CC2)cc1OC	none | Myeloid diff inactive | GFP autofluor inactive

High-throughput results from PubChem BioAssay.
